According to ChEMBL document CHEMBL1649064, “Antimalarial activity of novel 5-aryl-8-aminoquinoline derivatives” (J Med Chem, 2011):
Converted amounts (≈) assume the structure as drawn. The source made the active and inactive calls. No cut-off for these calls is given here.

Experiments:
[1] = Half life in human microsomes by LC-MS/MS analysis; assay type: ADME, Microsome
Procedure, shortened: (§1)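 Microsomal stability run on a robotic sample processor in 96-well format, following an internal SOP. Parent compound quantified by LC-MS/MS with fast LC gradient or isocratic methods.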

[2] = Half life in mouse microsomes by LC-MS/MS analysis; assay type: ADME, Microsome; procedure, shortened: as §1
RAW264.7 = assay: Cytotoxicity against mouse RAW264.7 cells after 24 hrs by MTT assay; assay type: cell-based; details: RAW264.7, 24 h
Procedure, shortened: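 Macrophage line from ATCC, seeded at 2.5 × 10⁴ cells/well and left ~12 h. Drug stocks in DMSO, serially diluted to 0.29-48 μg/mL/well. Exposure 24 h, then drug removed and fresh medium added for a further 24 h recovery. Viability read by MTT. Controls were no-cell background, untreated cells and 0.6% DMSO. Duplicate runs, IC50 from sigmoidal variable-slope fit.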

[3] = Therapeutic index, ratio of IC50 for mouse RAW264.7 cells to IC50 for mefloquine-resistant Plasmodium falciparum CDC Sierra Leone 1 D6; assay type: cell-based; details: read-out: TI
Procedure, shortened: (§2)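 RAW 264.7 macrophages seeded at 2.5 × 10⁴ cells/well and pre-incubated about 12 h. Exposed 24 h to 0.29-48 μg/mL of DMSO-dissolved drug, then drug removed, fresh medium added and 24 h recovery. Viability by MTT, with background, untreated and 0.6% DMSO controls. Duplicate runs, IC50 by sigmoidal variable-slope fit. Index is the macrophage IC50 over the P. falciparum IC50.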

Plasmodium falciparum [4] = assay: Antimalarial activity against mefloquine-susceptible Plasmodium falciparum CDC Indochina 3 W2 after 48 hrs by [3H]hypoxanthine uptake assay; assay type: functional, organism-based
Procedure, shortened: (§3)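 Compounds dissolved in DMSO, diluted 400-fold in RPMI 1640 with 25 mM Hepes, 32 mM NaHCO₃ and 10% Albumax I, then 2-fold serial dilutions over 11 concentrations. Parasites exposed 48 h at 37 °C under 5% O₂/5% CO₂/90% N₂, then [³H]-hypoxanthine added for a further 18 h. DNA harvested onto glass filters and counted. IC50 from a nonlinear regression logistic dose-response model.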

[5] = Therapeutic index, ratio of IC50 for mouse RAW264.7 cells to IC50 for mefloquine-susceptible Plasmodium falciparum CDC Indochina 3 W2; assay type: cell-based; details: read-out: TI; procedure, shortened: as §2
Plasmodium falciparum [6] = assay: Antimalarial activity against mefloquine-resistant Plasmodium falciparum CDC Sierra Leone 1 D6 after 48 hrs by [3H]hypoxanthine uptake assay; assay type: functional, organism-based; procedure, shortened: as §3
Plasmodium berghei [7] = assay: Prophylactic antimalarial activity against Plasmodium berghei infected Exoerythrocytic mouse model; assay type: functional
Procedure, shortened: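 Mice infected with P. berghei sporozoites by intravenous inoculation. Compounds given orally once daily for 3 days at up to 320 mg/kg/day. Read-out was cure and delay of patency in groups of 4 mice.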

Plasmodium berghei [8] = assay: Prophylactic antimalarial activity against Plasmodium berghei infected Exoerythrocytic mouse model at 320 mg/kg, po for 3 days; assay type: functional, organism-based; design: dose 320 mg/kg
Procedure, shortened: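 Mice infected with P. berghei sporozoites by intravenous inoculation. Compound given orally daily for 3 days. Read-outs were cure and delay of patency.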

COc1cc(NC(C)CCCN)c2nc(C(F)(F)F)cc(C)c2c1-c1cccc(C)c1.O=C(O)CCC(=O)O (stereo not drawn)
half-life [1]: > 1 h | half-life [2]: > 1 h | IC50 (RAW264.7): 1.8 µg/mL | selectivity ratio [3]: 9 | IC50 (Plasmodium falciparum [4]): 0.9 µg/mL | selectivity ratio [5]: 2 | IC50 (Plasmodium falciparum [6]): 0.2 µg/mL

COc1cc(C)c2c(Oc3cccc(C(F)(F)F)c3)c(OC)cc(NC(C)CCCN)c2n1 (stereo not drawn) [TAFENOQUINE]
half-life [1]: > 1 h | half-life [2]: > 1 h | IC50 (RAW264.7): 5.9 µg/mL (≈ 12.7 µM) | MAC (Plasmodium berghei [7]): 7.5 mg/kg/day | MTD (Plasmodium berghei [7]): 120 mg/kg/day | selectivity ratio [3]: 2.2 | IC50 (Plasmodium falciparum [4]): 0.8 µg/mL (≈ 1.73 µM) | selectivity ratio [5]: 7.38 | IC50 (Plasmodium falciparum [6]): 2.7 µg/mL (≈ 5.83 µM)

COc1cc(C)c2c(-c3ccccc3)c(OC)cc(NC(C)CCCN)c2n1.O=C(O)CCC(=O)O (stereo not drawn)
half-life [1]: > 1 h | half-life [2]: > 1 h | IC50 (RAW264.7): 1.9 µg/mL | selectivity ratio [3]: 0.59 | IC50 (Plasmodium falciparum [4]): 1.3 µg/mL | selectivity ratio [5]: 1.46 | IC50 (Plasmodium falciparum [6]): 3.2 µg/mL

COc1cc(NC(C)CCCNC(=O)OC(C)(C)C)c2nc(C(F)(F)F)cc(C)c2c1-c1cccc(C)c1 (stereo not drawn)
half-life [1]: 0.217 h | half-life [2]: 0.183 h | IC50 (RAW264.7): > 48 µg/mL | MAC (Plasmodium berghei [7]): >960 mg/kg/day | MTD (Plasmodium berghei [7]): >960 mg/kg/day | selectivity ratio [3]: > 240 | IC50 (Plasmodium falciparum [4]): 0.9 µg/mL (≈ 1.69 µM) | selectivity ratio [5]: > 59 | Activity (Plasmodium berghei [8]): inactive | IC50 (Plasmodium falciparum [6]): 0.2 µg/mL (≈ 0.376 µM)

COc1cc(NC(C)CCCN)c2nc(C(F)(F)F)cc(C)c2c1-c1ccccc1.O=C(O)CCC(=O)O (stereo not drawn)
half-life [1]: > 1 h | half-life [2]: > 1 h | IC50 (RAW264.7): 3.1 µg/mL | MAC (Plasmodium berghei [7]): >960 mg/kg/day | MTD (Plasmodium berghei [7]): 480 mg/kg/day | selectivity ratio [3]: 1.11 | IC50 (Plasmodium falciparum [4]): 1.4 µg/mL | selectivity ratio [5]: 2.21 | Activity (Plasmodium berghei [8]): inactive | IC50 (Plasmodium falciparum [6]): 2.8 µg/mL

COc1cccc(-c2c(OC)cc(NC(C)CCCN)c3nc(OC)cc(C)c23)c1.O=C(O)CCC(=O)O (stereo not drawn)
half-life [1]: > 1 h | half-life [2]: > 1 h | IC50 (RAW264.7): 3.1 µg/mL | MAC (Plasmodium berghei [7]): >480 mg/kg/day | MTD (Plasmodium berghei [7]): >480 mg/kg/day | selectivity ratio [3]: 1.11 | IC50 (Plasmodium falciparum [4]): 0.8 µg/mL | selectivity ratio [5]: 3.87 | Activity (Plasmodium berghei [8]): inactive | IC50 (Plasmodium falciparum [6]): 2.8 µg/mL

COc1cc(NC(C)CCCN)c2nc(C(F)(F)F)cc(C)c2c1-c1ccc(C(F)(F)F)cc1.O=C(O)CCC(=O)O (stereo not drawn)
half-life [1]: > 1 h | half-life [2]: > 1 h | IC50 (RAW264.7): 10.1 µg/mL | selectivity ratio [3]: 5.94 | IC50 (Plasmodium falciparum [4]): 0.8 µg/mL | selectivity ratio [5]: 12.6 | IC50 (Plasmodium falciparum [6]): 1.7 µg/mL

COc1cc(C)c2c(-c3ccc(C(F)(F)F)cc3)c(OC)cc(NC(C)CCCN)c2n1.O=C(O)CCC(=O)O (stereo not drawn)
half-life [1]: > 1 h | half-life [2]: > 1 h | IC50 (RAW264.7): 1.2 µg/mL | MAC (Plasmodium berghei [7]): >480 mg/kg/day | MTD (Plasmodium berghei [7]): >480 mg/kg/day | selectivity ratio [3]: 0.54 | IC50 (Plasmodium falciparum [4]): 1.3 µg/mL | selectivity ratio [5]: 0.92 | Activity (Plasmodium berghei [8]): inactive | IC50 (Plasmodium falciparum [6]): 2.2 µg/mL

COc1cc(NC(C)CCCNC(=O)OC(C)(C)C)c2nc(C(F)(F)F)cc(C)c2c1-c1ccc(C(F)(F)F)cc1 (stereo not drawn)
half-life [1]: 0.5 h | half-life [2]: 0.267 h | IC50 (RAW264.7): > 48 µg/mL | MAC (Plasmodium berghei [7]): >960 mg/kg/day | MTD (Plasmodium berghei [7]): >960 mg/kg/day | selectivity ratio [3]: > 36 | IC50 (Plasmodium falciparum [4]): 1.4 µg/mL (≈ 2.39 µM) | selectivity ratio [5]: > 34 | Activity (Plasmodium berghei [8]): inactive | IC50 (Plasmodium falciparum [6]): 1.3 µg/mL (≈ 2.22 µM)

COc1cc(C)c2c(-c3cccc(C)c3)c(OC)cc(NC(C)CCCN)c2n1.O=C(O)CCC(=O)O (stereo not drawn)
half-life [1]: > 1 h | half-life [2]: > 1 h | IC50 (RAW264.7): 1.9 µg/mL | MAC (Plasmodium berghei [7]): 960 mg/kg/day | MTD (Plasmodium berghei [7]): 960 mg/kg/day | selectivity ratio [3]: 1.46 | IC50 (Plasmodium falciparum [4]): 0.7 µg/mL | selectivity ratio [5]: 2.71 | Activity (Plasmodium berghei [8]): Active | IC50 (Plasmodium falciparum [6]): 1.3 µg/mL

COc1cc(NC(C)CCCNC(=O)OC(C)(C)C)c2nc(C(F)(F)F)cc(C)c2c1-c1cccc(C(F)(F)F)c1 (stereo not drawn)
half-life [1]: 0.3 h | half-life [2]: 0.3 h | IC50 (RAW264.7): > 48 µg/mL | MAC (Plasmodium berghei [7]): >960 mg/kg/day | MTD (Plasmodium berghei [7]): >960 mg/kg/day | selectivity ratio [3]: > 39.7 | IC50 (Plasmodium falciparum [4]): 2.8 µg/mL (≈ 4.78 µM) | selectivity ratio [5]: > 17 | Activity (Plasmodium berghei [8]): inactive | IC50 (Plasmodium falciparum [6]): 1.1 µg/mL (≈ 1.88 µM)

COc1cc(NC(C)CCCN)c2nc(C(F)(F)F)cc(C)c2c1-c1cccc(C(F)(F)F)c1.O=C(O)CCC(=O)O (stereo not drawn)
half-life [1]: > 1 h | half-life [2]: > 1 h | IC50 (RAW264.7): 1.5 µg/mL | selectivity ratio [3]: 1.07 | IC50 (Plasmodium falciparum [4]): 0.5 µg/mL | selectivity ratio [5]: 3 | IC50 (Plasmodium falciparum [6]): 1.4 µg/mL

COc1cc(C)c2c(-c3cccc(C(F)(F)F)c3)c(OC)cc(NC(C)CCCN)c2n1.O=C(O)CCC(=O)O (stereo not drawn)
half-life [1]: > 1 h | half-life [2]: > 1 h | IC50 (RAW264.7): 1.3 µg/mL | MAC (Plasmodium berghei [7]): >480 mg/kg/day | MTD (Plasmodium berghei [7]): >480 mg/kg/day | selectivity ratio [3]: 0.48 | IC50 (Plasmodium falciparum [4]): 1.3 µg/mL | selectivity ratio [5]: 1 | Activity (Plasmodium berghei [8]): inactive | IC50 (Plasmodium falciparum [6]): 2.7 µg/mL

COc1cccc(-c2c(OC)cc(NC(C)CCCN)c3nc(C(F)(F)F)cc(C)c23)c1.O=C(O)CCC(=O)O (stereo not drawn)
half-life [1]: > 1 h | half-life [2]: > 1 h | IC50 (RAW264.7): 1.5 µg/mL | selectivity ratio [3]: 5 | IC50 (Plasmodium falciparum [4]): 0.6 µg/mL | selectivity ratio [5]: 2.5 | IC50 (Plasmodium falciparum [6]): 0.3 µg/mL

COc1cc(NC(C)CCCN)c2ncccc2c1 (stereo not drawn) [PRIMAQUINE]
half-life [1]: > 1 h | half-life [2]: 0.35 h | IC50 (RAW264.7): 38.7 µg/mL (≈ 149 µM) | MAC (Plasmodium berghei [7]): 60 mg/kg/day | MTD (Plasmodium berghei [7]): <120 mg/kg/day | selectivity ratio [3]: 18.4 | IC50 (Plasmodium falciparum [4]): 0.9 µg/mL (≈ 3.47 µM) | selectivity ratio [5]: 43 | IC50 (Plasmodium falciparum [6]): 2.1 µg/mL (≈ 8.1 µM)

COc1cc(C)c2c(-c3ccc(Cl)c(Cl)c3)c(OC)cc(NC(C)CCCN)c2n1.O=C(O)CCC(=O)O (stereo not drawn)
half-life [1]: > 1 h | half-life [2]: > 1 h | IC50 (RAW264.7): 1.7 µg/mL | MAC (Plasmodium berghei [7]): >480 mg/kg/day | MTD (Plasmodium berghei [7]): 120 mg/kg/day | selectivity ratio [3]: 0.58 | IC50 (Plasmodium falciparum [4]): 1.2 µg/mL | selectivity ratio [5]: 1.42 | Activity (Plasmodium berghei [8]): inactive | IC50 (Plasmodium falciparum [6]): 2.9 µg/mL

COc1cccc(-c2c(OC)cc(NC(C)CCCNC(=O)OC(C)(C)C)c3nc(C(F)(F)F)cc(C)c23)c1 (stereo not drawn)
half-life [1]: 0.15 h | half-life [2]: 0.133 h | IC50 (RAW264.7): > 80.2 µg/mL | MAC (Plasmodium berghei [7]): >960 mg/kg/day | MTD (Plasmodium berghei [7]): >960 mg/kg/day | selectivity ratio [3]: > 267 | IC50 (Plasmodium falciparum [4]): 0.6 µg/mL (≈ 1.1 µM) | selectivity ratio [5]: > 134 | Activity (Plasmodium berghei [8]): inactive | IC50 (Plasmodium falciparum [6]): 0.3 µg/mL (≈ 0.548 µM)
